PMC7396962 (Xenobiotica; the fate of foreign compounds in biological …, 2020)

Biological target: T1, UGT1A9 (Homo sapiens, UniProt O60656)
T1 sequence (O60656 26-530): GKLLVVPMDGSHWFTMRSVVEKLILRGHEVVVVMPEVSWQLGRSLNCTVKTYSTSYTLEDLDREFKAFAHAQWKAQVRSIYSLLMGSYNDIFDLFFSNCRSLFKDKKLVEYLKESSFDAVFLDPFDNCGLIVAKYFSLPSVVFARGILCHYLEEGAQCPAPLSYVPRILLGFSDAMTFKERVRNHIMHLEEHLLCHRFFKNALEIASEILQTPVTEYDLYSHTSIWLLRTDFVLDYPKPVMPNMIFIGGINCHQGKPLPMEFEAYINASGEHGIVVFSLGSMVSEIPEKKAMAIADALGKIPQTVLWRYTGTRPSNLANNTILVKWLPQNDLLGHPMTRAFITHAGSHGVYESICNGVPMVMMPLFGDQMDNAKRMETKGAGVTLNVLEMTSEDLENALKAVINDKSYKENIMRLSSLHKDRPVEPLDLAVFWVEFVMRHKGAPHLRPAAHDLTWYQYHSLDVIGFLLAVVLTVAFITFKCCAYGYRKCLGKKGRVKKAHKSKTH
Format: in vitro ADME
Settings: panel of HLMs (n = 9), substrate 10 μM, p = 0.015
Summary of the method: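 Test compound (10 μM) glucuronidated in each of nine individual human liver microsomes (1 mg/mL) with UDPGA and alamethicin, pH 7.4, 37 °C for 60 min. Rates regressed linearly against each donor's propofol O-glucuronidation activity; correlation coefficient r reported, p < 0.05 significant.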

CC(C)=CCC/C(C)=C/Cc1cc(-c2coc3cc(O)ccc3c2=O)ccc1O [CA, Corylifol A]
correlation (r) between CA-7-O-glucuronidation and propofol-O-glucuronidation: 0.771
